From ChEMBL document CHEMBL1147483, “Novel p38 inhibitors with potent oral efficacy in several models of rheumatoid arthritis” (Bioorg Med Chem Lett, 2004)

Tests used:
Mus musculus [1] = experiment: Inhibition of LPS induced TNF-alpha release in mice following p.o. administration.; format: functional; design: concentration or dose not given beside the values
How it was run: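 LPS (20 mg/kg) given i.v. 1 h after dosing. Blood taken 1 h later; plasma TNF-α by mouse-specific ELISA. Reported as % inhibition or as ED50 (mg/kg p.o.).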

[2] = biological target: Mitogen-activated protein kinase 14 (Mus musculus, UniProt P47811); experiment: Inhibition of murine phosphorylated His-Mitogen-activated protein kinase p38 alpha.
Homo sapiens = species: Homo sapiens; experiment: Inhibition of LPS/IFN-gamma stimulated TNF-alpha release in human peripheral blood mononuclear cells after 3h of incubation.; format: functional, cell-based
How it was run: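 Human PBMCs from healthy volunteers incubated with inhibitor and stimulated with LPS/IFN-γ for 3 h. TNF-α in supernatants measured by ELISA; IC50 derived.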

Cytochrome P450 3A4 = Cytochrome P450 3A4 (Homo sapiens, UniProt P08684); experiment: Inhibition of human cytochrome P450 3A4; format: ADME
[3] = biological target: Proto-oncogene tyrosine-protein kinase Src (Homo sapiens, UniProt P12931); experiment: Inhibition of human c-Src
How it was run: (§1)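 In-house kinase selectivity panel against human kinases; IC50 (µM) determined.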

[4] = Half life was determined; format: ADME, organism-based; settings: rat, in vivo
Cytochrome P450 2C9 = Cytochrome P450 2C9 (Homo sapiens, UniProt P11712); experiment: Inhibition of human cytochrome P450 2C9; format: ADME
[5] = biological target: Prostaglandin G/H synthase 1 (Homo sapiens, UniProt P23219); experiment: Inhibition of human prostaglandin G/H synthase 1, COX-1
[6] = biological target: Cyclin-dependent kinase 1 (Homo sapiens, UniProt P06493); experiment: Inhibition of human cyclin-dependent kinase 1; how it was run: as §1
Cytochrome P450 1A2 = biological target: T1, Cytochrome P450 1A2 (Homo sapiens, UniProt P05177); experiment: Inhibition of human cytochrome P450 1A2; format: ADME
T1 sequence (P05177 whole entry): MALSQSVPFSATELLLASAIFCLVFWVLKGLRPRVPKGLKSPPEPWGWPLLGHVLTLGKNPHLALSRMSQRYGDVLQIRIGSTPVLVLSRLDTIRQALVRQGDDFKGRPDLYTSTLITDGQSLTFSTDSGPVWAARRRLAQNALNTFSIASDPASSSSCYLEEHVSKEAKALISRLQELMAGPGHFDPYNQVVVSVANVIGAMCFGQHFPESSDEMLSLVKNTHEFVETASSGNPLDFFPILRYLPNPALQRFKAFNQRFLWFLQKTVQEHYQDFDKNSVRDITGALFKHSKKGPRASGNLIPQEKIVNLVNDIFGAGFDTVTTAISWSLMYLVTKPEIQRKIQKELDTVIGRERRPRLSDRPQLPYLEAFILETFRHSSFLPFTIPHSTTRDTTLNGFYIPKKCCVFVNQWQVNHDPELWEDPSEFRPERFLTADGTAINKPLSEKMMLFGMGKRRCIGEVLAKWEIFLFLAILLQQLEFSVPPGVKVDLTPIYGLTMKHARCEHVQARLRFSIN

Rattus norvegicus [7] = experiment: Dose required to inhibit bovine nasalseptum type II collagen induced arthritis in rats after administration on day 13; format: functional; settings: 312 h
How it was run: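 Female WAG×BUF/F1 rats immunized intradermally with bovine nasal septum type II collagen in Freund's incomplete adjuvant; swelling starts ~10 days after immunization. Oral dosing once daily for 10 days, beginning day 13 when swelling was nearly maximal. ED50 (mg/kg p.o.) derived for inhibition of joint swelling.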

[8] = biological target: Insulin-like growth factor 1 receptor (Homo sapiens, UniProt P08069); experiment: Inhibition of human insulin-like growth factor I receptor; how it was run: as §1
[9] = biological target: Tyrosine-protein kinase ABL1 (Homo sapiens, UniProt P00519); experiment: Inhibition of human c-Abl; how it was run: as §1
[10] = biological target: Mitogen-activated protein kinase 8 (Homo sapiens, UniProt P45983); experiment: Inhibition of human c-Jun N-terminal kinase 1; how it was run: as §1
[11] = biological target: Mitogen-activated protein kinase 9 (Homo sapiens, UniProt P45984); experiment: Inhibition of human c-Jun N-terminal kinase 2; how it was run: as §1
Cytochrome P450 2D6 = Cytochrome P450 2D6 (Homo sapiens, UniProt P10635); experiment: Inhibition of human cytochrome P450 2D6; format: ADME
[12] = biological target: Hepatocyte growth factor receptor (Homo sapiens, UniProt P08581); experiment: Inhibition of human Met proto-oncogene tyrosine kinase
Rattus norvegicus [13] = experiment: Percent swelling of joints in rats immunized with Mycobacterium tuberculosis was determined on day 20 after 25 mg/kg peroral administration; format: functional; settings: route oral
How it was run: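 Female Wistar rats (adjuvant-induced arthritis) immunized with Mycobacterium tuberculosis on day 0; compounds given orally at 25 mg/kg twice daily (2 × 25 mg/kg p.o. per day) from day 14 to day 20; joint swelling measured on day 20 and expressed as % swelling.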

Mus musculus [14] = experiment: Dose required to inhibit of LPS (20 mg/kg, injected i.v. 1 hr […] dosing) induced TNF-alpha release in mice upon oral administration; format: functional
[15] = Oral bioavailability; format: ADME, organism-based; settings: rat, in vivo
[16] = biological target: Mast/stem cell growth factor receptor Kit (Homo sapiens, UniProt P10721); experiment: Inhibition of human c-Kit kinase; how it was run: as §1
[17] = biological target: RAF proto-oncogene serine/threonine-protein kinase (Homo sapiens, UniProt P04049); experiment: Inhibition of human RAF proto-oncogene serine/threonine-protein kinase; how it was run: as §1
[18] = biological target: Vascular endothelial growth factor receptor 2 (Homo sapiens, UniProt P35968); experiment: Inhibition of human vascular endothelial growth factor receptor 2; how it was run: as §1
[19] = biological target: T2, Epidermal growth factor receptor (Homo sapiens, UniProt P00533); experiment: Inhibition of human Epidermal growth factor receptor, HER-1
[20] = biological target: T2, Epidermal growth factor receptor; experiment: Inhibition of human epidermal growth factor receptor

Mitogen-activated protein kinase 14, sequence (P47811 whole entry): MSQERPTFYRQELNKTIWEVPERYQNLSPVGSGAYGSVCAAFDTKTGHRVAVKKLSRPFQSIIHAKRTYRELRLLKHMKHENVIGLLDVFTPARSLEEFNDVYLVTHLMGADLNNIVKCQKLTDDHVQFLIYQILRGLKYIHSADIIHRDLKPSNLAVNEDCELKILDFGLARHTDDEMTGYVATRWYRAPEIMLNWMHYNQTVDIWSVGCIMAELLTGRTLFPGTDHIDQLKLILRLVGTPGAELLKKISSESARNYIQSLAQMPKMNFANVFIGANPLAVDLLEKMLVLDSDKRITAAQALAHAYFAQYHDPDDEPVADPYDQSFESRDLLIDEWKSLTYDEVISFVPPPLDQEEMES
Cytochrome P450 2C9, sequence (P11712 whole entry): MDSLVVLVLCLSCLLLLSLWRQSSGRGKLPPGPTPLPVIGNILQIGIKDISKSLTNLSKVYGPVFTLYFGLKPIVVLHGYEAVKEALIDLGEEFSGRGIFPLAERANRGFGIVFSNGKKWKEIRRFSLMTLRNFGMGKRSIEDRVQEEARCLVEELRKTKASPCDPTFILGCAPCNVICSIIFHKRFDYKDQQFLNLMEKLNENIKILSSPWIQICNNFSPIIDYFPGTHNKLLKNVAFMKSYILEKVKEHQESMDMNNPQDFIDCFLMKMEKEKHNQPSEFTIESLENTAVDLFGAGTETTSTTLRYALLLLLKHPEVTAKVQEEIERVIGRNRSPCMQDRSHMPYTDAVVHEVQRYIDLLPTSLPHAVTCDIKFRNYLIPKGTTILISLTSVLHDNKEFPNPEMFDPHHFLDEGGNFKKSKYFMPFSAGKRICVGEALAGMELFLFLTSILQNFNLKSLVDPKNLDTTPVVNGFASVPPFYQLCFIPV
Cyclin-dependent kinase 1, sequence (P06493 whole entry): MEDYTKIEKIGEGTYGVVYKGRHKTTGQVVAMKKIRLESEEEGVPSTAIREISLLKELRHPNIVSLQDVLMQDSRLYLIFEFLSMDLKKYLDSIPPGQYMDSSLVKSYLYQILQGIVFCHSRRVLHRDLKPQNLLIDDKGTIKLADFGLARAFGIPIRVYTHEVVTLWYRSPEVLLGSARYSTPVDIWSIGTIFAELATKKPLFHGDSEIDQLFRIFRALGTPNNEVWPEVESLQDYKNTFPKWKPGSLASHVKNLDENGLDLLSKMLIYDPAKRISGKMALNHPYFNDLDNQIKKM
Mast/stem cell growth factor receptor Kit, sequence (P10721 whole entry): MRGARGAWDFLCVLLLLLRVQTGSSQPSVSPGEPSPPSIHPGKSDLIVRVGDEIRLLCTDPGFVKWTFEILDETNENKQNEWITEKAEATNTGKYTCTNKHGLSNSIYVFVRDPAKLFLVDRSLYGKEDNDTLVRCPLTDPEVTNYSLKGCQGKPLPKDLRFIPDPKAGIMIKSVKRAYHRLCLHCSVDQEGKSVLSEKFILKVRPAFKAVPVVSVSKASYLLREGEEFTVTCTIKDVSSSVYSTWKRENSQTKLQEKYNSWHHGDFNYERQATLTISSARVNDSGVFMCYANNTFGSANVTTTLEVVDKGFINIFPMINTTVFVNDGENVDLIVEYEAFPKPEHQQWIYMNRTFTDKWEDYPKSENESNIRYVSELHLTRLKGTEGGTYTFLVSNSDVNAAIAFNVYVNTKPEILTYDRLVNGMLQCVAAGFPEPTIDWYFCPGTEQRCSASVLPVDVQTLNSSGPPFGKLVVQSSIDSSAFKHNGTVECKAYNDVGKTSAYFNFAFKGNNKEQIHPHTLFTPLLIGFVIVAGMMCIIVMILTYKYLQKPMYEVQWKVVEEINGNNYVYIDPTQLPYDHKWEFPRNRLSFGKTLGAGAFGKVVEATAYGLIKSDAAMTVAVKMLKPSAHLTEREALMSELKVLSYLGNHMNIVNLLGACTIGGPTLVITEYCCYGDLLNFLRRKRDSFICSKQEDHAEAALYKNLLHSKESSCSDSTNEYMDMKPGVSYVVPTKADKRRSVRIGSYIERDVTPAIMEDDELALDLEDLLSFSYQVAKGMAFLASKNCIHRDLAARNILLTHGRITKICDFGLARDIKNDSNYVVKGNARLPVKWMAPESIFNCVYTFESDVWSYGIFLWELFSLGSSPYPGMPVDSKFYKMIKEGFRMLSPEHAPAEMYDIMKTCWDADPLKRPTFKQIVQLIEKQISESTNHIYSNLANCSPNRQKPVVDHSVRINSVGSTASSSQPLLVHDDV
Cytochrome P450 3A4, sequence (P08684 whole entry): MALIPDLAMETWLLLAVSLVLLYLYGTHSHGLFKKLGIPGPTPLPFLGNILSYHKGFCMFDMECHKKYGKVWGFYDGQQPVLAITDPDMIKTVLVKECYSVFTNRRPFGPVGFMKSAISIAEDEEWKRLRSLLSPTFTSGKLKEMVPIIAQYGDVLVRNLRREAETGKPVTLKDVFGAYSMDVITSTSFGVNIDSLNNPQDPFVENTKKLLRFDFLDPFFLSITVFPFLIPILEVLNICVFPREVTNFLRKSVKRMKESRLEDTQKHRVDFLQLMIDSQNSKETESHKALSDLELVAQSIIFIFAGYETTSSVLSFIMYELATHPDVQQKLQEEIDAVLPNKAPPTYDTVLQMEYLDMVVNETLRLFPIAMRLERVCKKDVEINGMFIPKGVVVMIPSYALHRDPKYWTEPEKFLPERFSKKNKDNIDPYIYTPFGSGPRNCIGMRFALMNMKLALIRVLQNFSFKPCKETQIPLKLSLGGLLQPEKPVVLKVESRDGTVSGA
Vascular endothelial growth factor receptor 2, sequence (P35968 whole entry): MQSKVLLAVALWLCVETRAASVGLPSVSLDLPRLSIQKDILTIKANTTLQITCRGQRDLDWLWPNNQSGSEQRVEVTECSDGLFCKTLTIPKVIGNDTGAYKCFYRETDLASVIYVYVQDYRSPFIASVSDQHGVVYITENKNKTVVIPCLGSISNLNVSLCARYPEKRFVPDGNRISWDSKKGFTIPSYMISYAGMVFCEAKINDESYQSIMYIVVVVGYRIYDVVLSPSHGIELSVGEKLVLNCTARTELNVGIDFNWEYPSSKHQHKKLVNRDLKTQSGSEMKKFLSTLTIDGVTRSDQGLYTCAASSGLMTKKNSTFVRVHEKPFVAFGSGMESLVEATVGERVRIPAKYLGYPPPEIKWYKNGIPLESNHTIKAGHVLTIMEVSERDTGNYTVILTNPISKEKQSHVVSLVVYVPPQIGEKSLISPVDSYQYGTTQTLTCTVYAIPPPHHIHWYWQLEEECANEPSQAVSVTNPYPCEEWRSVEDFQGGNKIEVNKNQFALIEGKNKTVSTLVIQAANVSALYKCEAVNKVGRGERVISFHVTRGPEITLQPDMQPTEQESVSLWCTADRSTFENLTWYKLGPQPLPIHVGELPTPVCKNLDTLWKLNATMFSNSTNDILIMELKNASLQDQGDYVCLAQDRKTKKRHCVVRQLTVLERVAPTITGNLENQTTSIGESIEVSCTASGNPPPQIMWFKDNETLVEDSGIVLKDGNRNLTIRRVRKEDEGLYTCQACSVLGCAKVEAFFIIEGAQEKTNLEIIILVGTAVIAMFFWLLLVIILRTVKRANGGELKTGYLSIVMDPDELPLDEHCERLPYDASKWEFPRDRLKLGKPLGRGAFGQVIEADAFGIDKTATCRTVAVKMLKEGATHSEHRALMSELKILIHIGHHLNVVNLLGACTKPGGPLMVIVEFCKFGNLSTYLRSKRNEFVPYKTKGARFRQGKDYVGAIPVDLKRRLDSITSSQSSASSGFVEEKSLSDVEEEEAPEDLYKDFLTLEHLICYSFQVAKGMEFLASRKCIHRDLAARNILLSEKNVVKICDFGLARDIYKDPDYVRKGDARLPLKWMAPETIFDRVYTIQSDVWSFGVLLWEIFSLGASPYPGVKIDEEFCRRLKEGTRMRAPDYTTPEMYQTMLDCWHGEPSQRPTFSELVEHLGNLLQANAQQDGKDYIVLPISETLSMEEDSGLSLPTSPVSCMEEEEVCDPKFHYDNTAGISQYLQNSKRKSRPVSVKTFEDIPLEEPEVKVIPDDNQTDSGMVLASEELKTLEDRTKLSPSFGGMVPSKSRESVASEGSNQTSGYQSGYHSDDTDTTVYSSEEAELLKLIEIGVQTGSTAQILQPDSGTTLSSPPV
Prostaglandin G/H synthase 1, sequence (P23219 whole entry): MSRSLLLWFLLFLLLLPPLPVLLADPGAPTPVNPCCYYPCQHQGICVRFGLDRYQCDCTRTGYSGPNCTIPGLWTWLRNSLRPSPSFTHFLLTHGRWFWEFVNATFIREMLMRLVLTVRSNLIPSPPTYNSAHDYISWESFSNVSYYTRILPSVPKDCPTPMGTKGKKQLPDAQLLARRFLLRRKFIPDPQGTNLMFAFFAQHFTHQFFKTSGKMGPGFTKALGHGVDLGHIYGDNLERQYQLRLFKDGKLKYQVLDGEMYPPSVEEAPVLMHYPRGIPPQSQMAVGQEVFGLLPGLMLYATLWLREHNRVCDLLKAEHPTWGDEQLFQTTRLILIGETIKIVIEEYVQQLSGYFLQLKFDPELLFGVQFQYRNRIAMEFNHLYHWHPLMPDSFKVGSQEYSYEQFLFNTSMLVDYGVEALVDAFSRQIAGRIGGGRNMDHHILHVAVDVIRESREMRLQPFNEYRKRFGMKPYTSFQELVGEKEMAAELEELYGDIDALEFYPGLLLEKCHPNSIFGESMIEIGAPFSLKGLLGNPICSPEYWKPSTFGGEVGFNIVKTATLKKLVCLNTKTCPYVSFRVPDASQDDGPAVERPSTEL
Mitogen-activated protein kinase 8, sequence (P45983 whole entry): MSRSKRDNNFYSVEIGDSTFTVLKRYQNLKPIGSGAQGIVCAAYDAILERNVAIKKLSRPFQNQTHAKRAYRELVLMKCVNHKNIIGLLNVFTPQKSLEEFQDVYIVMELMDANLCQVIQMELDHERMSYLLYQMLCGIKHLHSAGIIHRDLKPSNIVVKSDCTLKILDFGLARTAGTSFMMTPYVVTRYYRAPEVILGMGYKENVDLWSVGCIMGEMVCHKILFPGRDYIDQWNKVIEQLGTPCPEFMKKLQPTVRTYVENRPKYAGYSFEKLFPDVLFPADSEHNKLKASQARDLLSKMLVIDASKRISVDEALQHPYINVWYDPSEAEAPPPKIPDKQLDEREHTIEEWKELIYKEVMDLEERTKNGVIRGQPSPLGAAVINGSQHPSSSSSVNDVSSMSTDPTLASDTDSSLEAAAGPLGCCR

C[C@H](Nc1cc(-c2[nH]c(C3(O)CCN(C)CC3)nc2-c2ccc(F)cc2)ccn1)c1ccccc1
Inhibition (Mus musculus [1]): 42% | IC50 [2]: 7 nM | IC50 (Homo sapiens): 3 nM

C[C@H](Nc1nccc(-n2c(-c3ccc(F)cc3)nc3nc(N4CCN(C)CC4)ccc32)n1)c1ccccc1
Inhibition (Mus musculus [1]): 83% | IC50 [2]: 6 nM | IC50 (Homo sapiens): 1 nM

C[C@H](Nc1nccc(-n2cc(C3(O)CCN(C)CC3)nc2-c2ccc(F)cc2)n1)c1ccccc1
Inhibition (Mus musculus [1]): 94% | IC50 [2]: 4 nM

CN1CCC(O)(c2nc(-c3ccc(F)cc3)c(-c3ccncc3)o2)CC1
IC50 (Homo sapiens): 180 nM

C[C@H](Nc1cc(-c2sc(C3(O)CCN(C)CC3)nc2-c2ccc(F)cc2)ccn1)c1ccccc1
Inhibition (Mus musculus [1]): 94% | IC50 [2]: 5 nM | IC50 (Homo sapiens): 1 nM

CN1CCN(c2ccc3c(n2)nc(-c2ccc(F)cc2)n3-c2ccnc(NC3CCCC3)n2)CC1
IC50 (Cytochrome P450 3A4): > 2000 nM | IC50 [3]: > 10 µM | half-life [4]: 246 min | IC50 (Cytochrome P450 2C9): > 2000 nM | IC50 [5]: > 80 µM | IC50 [6]: > 10 µM | Inhibition (Mus musculus [1]): 94% | IC50 (Cytochrome P450 1A2): > 2000 nM | ED50 (Rattus norvegicus [7]): 4.22 mg/kg | IC50 [8]: > 10 µM | IC50 [9]: > 10 µM | IC50 [10]: 1500 nM | IC50 [2]: 15 nM | IC50 [11]: 47 nM | IC50 (Cytochrome P450 2D6): > 2000 nM | IC50 [12]: > 10 µM | Swelling (Rattus norvegicus [13]): 55% | ED50 (Mus musculus [14]): 1.41 mg/kg | bioavailability [15]: 72.8% | IC50 [16]: > 10 µM | IC50 [17]: > 10000 nM | IC50 (Homo sapiens): 1 nM | IC50 [18]: > 10 µM

CN1CCC(O)(c2nc(-c3ccc(F)cc3)c(-c3ccncc3)[nH]2)CC1
IC50 (Homo sapiens): 15 nM

Fc1ccc(-c2nc(C3CCNCC3)cn2-c2ccnc(NC3CCCCC3)n2)cc1
Inhibition (Mus musculus [1]): 29% | IC50 [2]: 5 nM | IC50 (Homo sapiens): 0.8 nM

C[C@H](Nc1cc(-c2sc(C3CCN(C)CC3)nc2-c2ccc(F)cc2)ccn1)c1ccccc1
IC50 (Cytochrome P450 3A4): > 2000 nM | IC50 [3]: 8 µM | IC50 [19]: 1100 nM | half-life [4]: 750 min | IC50 (Cytochrome P450 2C9): > 2000 nM | IC50 [20]: 700 nM | IC50 [5]: > 80 µM | IC50 [6]: > 10 µM | Inhibition (Mus musculus [1]): 88% | IC50 (Cytochrome P450 1A2): > 2000 nM | ED50 (Rattus norvegicus [7]): 7 mg/kg | IC50 [8]: > 10 µM | IC50 [9]: > 10 µM | IC50 [10]: 1900 nM | IC50 [2]: 18 nM | IC50 [11]: 261 nM | IC50 (Cytochrome P450 2D6): > 2000 nM | IC50 [12]: > 10 µM | Swelling (Rattus norvegicus [13]): 57% | ED50 (Mus musculus [14]): 2.06 mg/kg | bioavailability [15]: 20.3% | IC50 [16]: > 10 µM | IC50 [17]: 2100 nM | IC50 (Homo sapiens): 0.6 nM | IC50 [18]: 1.7 µM

C[C@H](Nc1nccc(-c2oc(C3(O)CCN(C)CC3)nc2-c2ccc(F)cc2)n1)c1ccccc1
Inhibition (Mus musculus [1]): 19% | IC50 [2]: 11 nM | IC50 (Homo sapiens): 8 nM

CN1CCC(O)(c2cn(-c3ccnc(NC4CCCC4)n3)c(-c3cccc(C(F)(F)F)c3)n2)CC1
IC50 (Cytochrome P450 3A4): > 2000 nM | IC50 [3]: > 10 µM | half-life [4]: 210 min | IC50 (Cytochrome P450 2C9): > 2000 nM | IC50 [5]: > 80 µM | IC50 [6]: > 10 µM | Inhibition (Mus musculus [1]): 94% | IC50 (Cytochrome P450 1A2): > 2000 nM | ED50 (Rattus norvegicus [7]): 9.51 mg/kg | IC50 [8]: > 10 µM | IC50 [9]: > 10 µM | IC50 [10]: > 10000 nM | IC50 [2]: 29 nM | IC50 [11]: 4660 nM | IC50 (Cytochrome P450 2D6): > 2000 nM | Swelling (Rattus norvegicus [13]): 58% | ED50 (Mus musculus [14]): 1.07 mg/kg | bioavailability [15]: 23.2% | IC50 [16]: > 10 µM | IC50 (Homo sapiens): 1 nM | IC50 [18]: > 10 µM

C[C@H](Nc1nccc(-c2[nH]c(C3(O)CCN(C)CC3)nc2-c2ccc(F)cc2)n1)c1ccccc1
Inhibition (Mus musculus [1]): 83% | IC50 [2]: 2 nM | bioavailability [15]: 10% | IC50 (Homo sapiens): 0.1 nM

C[C@H](Nc1cc(-c2oc(C3(O)CCN(C)CC3)nc2-c2ccc(F)cc2)ccn1)c1ccccc1
Inhibition (Mus musculus [1]): 21% | IC50 [2]: 9 nM | IC50 (Homo sapiens): 3 nM

CN1CCC(O)(c2nc(-c3ccc(F)cc3)c(-c3ccncc3)s2)CC1
IC50 (Homo sapiens): 145 nM

FC(F)(F)c1cccc(-c2nc(C3CCNCC3)cn2-c2ccnc(NC3CCCCC3)n2)c1
Inhibition (Mus musculus [1]): 77% | IC50 [2]: 8 nM | IC50 (Homo sapiens): 2 nM
